Reference: PMC11310207 (Scientific Reports, 2024)
Where two headings read alike, the source gives them in different places. Ends that are not written are not given here. Peptide text beside a SMILES is read from it. * marks the point of attachment. 5FAM = O=C1OC2(c3ccc(O)cc3Oc3cc(O)ccc32)c2ccc(C(=O)*)cc21

Key:
recombinant human Nln [1] = target: T1, recombinant human Nln (Homo sapiens, UniProt Q9BYT8); assay: Competition of Dyn A peptides with quenched fluorogenic Nln substrate; format: biochemical
T1 sequence (Q9BYT8 38-704): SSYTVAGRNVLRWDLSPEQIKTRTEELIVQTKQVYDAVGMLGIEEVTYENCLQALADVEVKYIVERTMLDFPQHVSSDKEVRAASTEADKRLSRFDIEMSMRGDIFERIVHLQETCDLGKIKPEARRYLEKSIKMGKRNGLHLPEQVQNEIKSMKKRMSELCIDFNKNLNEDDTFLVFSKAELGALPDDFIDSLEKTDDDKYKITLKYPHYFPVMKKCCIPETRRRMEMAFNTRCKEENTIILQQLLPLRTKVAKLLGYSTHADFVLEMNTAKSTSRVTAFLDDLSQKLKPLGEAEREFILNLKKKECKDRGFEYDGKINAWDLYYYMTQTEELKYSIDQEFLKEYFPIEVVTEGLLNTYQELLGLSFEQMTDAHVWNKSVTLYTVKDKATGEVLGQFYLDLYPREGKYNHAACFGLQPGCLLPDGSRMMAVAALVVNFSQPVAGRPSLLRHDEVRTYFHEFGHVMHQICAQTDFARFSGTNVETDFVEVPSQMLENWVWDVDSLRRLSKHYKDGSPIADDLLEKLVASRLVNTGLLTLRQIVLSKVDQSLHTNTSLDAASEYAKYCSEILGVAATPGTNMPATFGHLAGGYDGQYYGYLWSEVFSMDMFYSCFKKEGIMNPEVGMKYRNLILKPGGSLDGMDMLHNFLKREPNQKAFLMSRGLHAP
Method in brief: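 N-terminally 6xHis-tagged human Nln (Ser38–Pro704) was incubated in aCSF at 37 °C with 15 µM quenched substrate Mca-Pro-Leu-Gly-Pro-D-Lys(DNP)-OH, ± Dyn A peptide at 0.1–100 µM. Fluorescence was recorded continuously for 20 min under initial-velocity conditions (<10% substrate consumed). V0 was expressed as % of the no-peptide control and fitted to three-parameter log(inhibitor)–response to give IC50. Ki was calculated by Cheng–Prusoff (Km 8 µM). n=4, duplicates.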

rNln E475A = rNln E475A (Rattus norvegicus, UniProt P42676, E498A); format: binding
Chain of rNln E475A (P42676 37-704 E498A): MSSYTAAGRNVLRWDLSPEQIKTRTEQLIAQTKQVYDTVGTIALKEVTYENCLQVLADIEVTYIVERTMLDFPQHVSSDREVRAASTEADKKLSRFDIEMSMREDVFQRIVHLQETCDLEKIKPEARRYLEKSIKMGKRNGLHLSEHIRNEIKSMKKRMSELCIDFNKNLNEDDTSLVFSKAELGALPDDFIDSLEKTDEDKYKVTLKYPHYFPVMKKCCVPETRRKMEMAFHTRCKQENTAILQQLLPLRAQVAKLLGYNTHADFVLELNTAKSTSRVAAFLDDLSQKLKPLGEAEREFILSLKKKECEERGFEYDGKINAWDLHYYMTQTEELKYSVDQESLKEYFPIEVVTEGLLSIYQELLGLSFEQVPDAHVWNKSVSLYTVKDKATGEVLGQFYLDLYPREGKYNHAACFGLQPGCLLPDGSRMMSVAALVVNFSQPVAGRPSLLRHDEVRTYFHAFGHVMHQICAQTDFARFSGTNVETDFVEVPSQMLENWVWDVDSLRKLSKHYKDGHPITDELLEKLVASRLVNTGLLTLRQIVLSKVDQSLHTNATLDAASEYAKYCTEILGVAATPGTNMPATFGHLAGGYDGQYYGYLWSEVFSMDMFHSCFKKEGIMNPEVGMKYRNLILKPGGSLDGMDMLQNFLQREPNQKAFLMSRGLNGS
Method in brief: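 Rat Nln (Met37–Ser704, E475A) with a C-terminal 6xHis tag, expressed in E. coli BL21(DE3) and purified by Ni-affinity and SEC. FAM-labelled Dyn A peptides (FAM replacing Tyr1; 18 nM final) were mixed with 0–50 µM Nln in aCSF (0.2 µM ZnSO4, pH 7.2) plus 0.01% Triton X-100. Polarization was read at 25 °C (ex 485/em 535 nm). ΔmP versus no-Nln was fitted to one-site binding with ligand depletion for KD.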

recombinant human Nln [2] = target: T1, recombinant human Nln; details: read-out: Ki (published value); inhibition of Nln; cited from earlier work

| Compound | Ki (recombinant human Nln [1]) | Kd (rNln E475A) | further results |
| --- | --- | --- | --- |
| CC[C@H](C)[C@H](NC(=O)[C@H](CCCNC(=N)N)NC(=O)[C@H](CCCNC(=N)N)NC(=O)[C@H](CC(C)C)NC(=O)[C@H](Cc1ccccc1)NC(=O)CNC(=O)CNC(=O)[C@@H](N)Cc1ccc(O)cc1)C(=O)N[C@@H](CCCNC(=N)N)C(=O)N1CCC[C@H]1C(=O)N[C@@H](CCCCN)C(=O)N[C@@H](CC(C)C)C(=O)N[C@@H](CCCCN)C(=O)N[C@@H](Cc1c[nH]c2ccccc12)C(=O)N[C@@H](CC(=O)O)C(=O)N[C@@H](CC(N)=O)C(=O)N[C@@H](CCC(N)=O)C(=O)O [Dyn A (1–17)] | ~6 µM | – | – |
| CC[C@H](C)[C@H](NC(=O)[C@H](CCCNC(=N)N)NC(=O)[C@H](CCCNC(=N)N)NC(=O)[C@H](CC(C)C)NC(=O)[C@H](Cc1ccccc1)NC(=O)CNC(=O)CNC(=O)c1ccc2c(c1)C(=O)OC21c2ccc(O)cc2Oc2cc(O)ccc21)C(=O)N[C@@H](CCCNC(=N)N)C(=O)N1CCC[C@H]1C(=O)N[C@@H](CCCCN)C(=O)N[C@@H](CC(C)C)C(=O)N[C@@H](CCCCN)C(=O)N[C@@H](Cc1c[nH]c2ccccc12)C(=O)N[C@@H](CC(=O)O)C(=O)N[C@@H](CC(N)=O)C(=O)N[C@@H](CCC(N)=O)C(=O)O [FAM-^2GGFLRRIRPKLKWDNQ^17] | – | 3.26 µM | – |
| CC[C@H](C)[C@H](NC(=O)[C@H](CCCNC(=N)N)NC(=O)[C@H](CCCNC(=N)N)NC(=O)[C@H](CC(C)C)NC(=O)[C@H](Cc1ccccc1)NC(=O)CNC(=O)CNC(=O)c1ccc2c(c1)C(=O)OC21c2ccc(O)cc2Oc2cc(O)ccc21)C(=O)N[C@@H](CCCNC(=N)N)C(=O)N1CCC[C@H]1C(=O)O [FAM-^2GGFLRRIRP^10] (5FAM-GGFLRRIRP-OH) | – | 8.46 µM | – |
| CC[C@H](C)[C@H](NC(=O)[C@H](CCCNC(=N)N)NC(=O)[C@H](CCCNC(=N)N)NC(=O)[C@H](CC(C)C)NC(=O)[C@H](Cc1ccccc1)NC(=O)CNC(=O)CNC(=O)c1ccc2c(c1)C(=O)OC21c2ccc(O)cc2Oc2cc(O)ccc21)C(=O)N[C@@H](CCCNC(=N)N)C(=O)N1CCC[C@H]1C(=O)N[C@@H](CCCCN)C(=O)N[C@@H](CC(C)C)C(=O)N[C@@H](CCCCN)C(=O)O [FAM-^2GGFLRRIRPKLK^13] | – | 4.69 µM | – |
| CC[C@H](C)[C@H](NC(=O)[C@H](CCCNC(=N)N)NC(=O)[C@H](CCCNC(=N)N)NC(=O)[C@H](CC(C)C)NC(=O)[C@H](Cc1ccccc1)NC(=O)CNC(=O)CNC(=O)[C@@H](N)Cc1ccc(O)cc1)C(=O)N[C@@H](CCCNC(=N)N)C(=O)N1CCC[C@H]1C(=O)N[C@@H](CCCCN)C(=O)N[C@@H](CC(C)C)C(=O)N[C@@H](CCCCN)C(=O)O [Dyn A (1–13)] | – | – | Ki (recombinant human Nln [2]): 1.19 µM |
| YGGFLRRIR [Dyn A (1–9)] | ~6 µM | – | – |
